One protein from ChEMBL document CHEMBL3576784, “Azolylthioacetamide: A Highly Promising Scaffold for the Development of Metallo-β-lactamase Inhibitors” (ACS Med Chem Lett, 2015) can be followed below.

Substrate in the data set: C[C@@H](O)[C@H]1C(=O)N2C(C(=O)O)=C(SCCNC=N)C[C@H]12
The data set can be described thus: Activity of Aeromonas veronii metallo-beta-lactamase ImiS. In short, it runs like this:
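Purified enzyme; initial rates of imipenem hydrolysis followed by UV spectrophotometry (262 or 300 nm) in 50 mM Tris pH 7.0, 25 °C. Substrate 24–140 μM, inhibitor 0–10 μM. Rates in triplicate and averaged. Inhibition mode from Lineweaver–Burk plots. Ki from fits of initial velocity vs substrate concentration at each inhibitor level.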

B1: Beta-lactamase (Aeromonas veronii), O31272 (protein)
chain: MMKGWIKCGLAGAVVLMASFWGGSVRAAGMSLTQQVSGPVYVVEDNYYVQENSMVYFGAKGVTVVGATWTPDTARELHKLIKRVSRKPVLEVINTNYHTDRAGGNAYWKSIGAKVISTRQTRDLMKSDWAEIVAFTRKGLPEYPDLPLVLPNVVHEGDFTLQEGKLRAFYLGPAHSPDGIFVYFPDQQVLYGNCILKEKLGNLSFADVKAYPQTLERLKAMKLPIKTVVGGHDSPLHGPELIDHYEALIKAASQS
As to B1, the Km came to 99 µM and the kcat was 255 s⁻¹.

One may read the Km as the substrate concentration at which the rate is half of its maximum. Usually kcat stands for the maximal rate divided by the concentration of active sites.
